We go through ten compounds from ChEMBL document CHEMBL1131469, “Novel non-peptide fibrinogen receptor antagonists. 1. Synthesis and glycoprotein IIb-IIIa antagonistic activities of 1,3,4-trisubstituted 2-oxopiperazine derivatives incorporating side-chain functions of the RGDF peptide” (J Med Chem, 1998).

The target of this test is Integrin alpha-IIb/beta-3 (Homo sapiens, UniProt P05106+P08514). The test is described as follows: Ability to inhibit binding of biotin-labeled human fibrinogen to immobilized fibrinogen receptor purified from human erythroleukemia (HEL) cells. In short, it runs like this:
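Purified GP IIb-IIIa (1 μg/mL, pH 7.4 Tris/NaCl/CaCl2 buffer) coated overnight at 4 °C, blocked with 3.5% BSA 2 h at 30 °C. Wells then incubated with 1 nM biotinylated fibrinogen plus graded compound concentrations, 3 h at 30 °C. IC50 from dose–response curves.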

The structures appear in SMILES notation. Peptide text beside a SMILES is read from it.

Chain of Integrin alpha-IIb/beta-3 (P05106 27-788 limits assumed): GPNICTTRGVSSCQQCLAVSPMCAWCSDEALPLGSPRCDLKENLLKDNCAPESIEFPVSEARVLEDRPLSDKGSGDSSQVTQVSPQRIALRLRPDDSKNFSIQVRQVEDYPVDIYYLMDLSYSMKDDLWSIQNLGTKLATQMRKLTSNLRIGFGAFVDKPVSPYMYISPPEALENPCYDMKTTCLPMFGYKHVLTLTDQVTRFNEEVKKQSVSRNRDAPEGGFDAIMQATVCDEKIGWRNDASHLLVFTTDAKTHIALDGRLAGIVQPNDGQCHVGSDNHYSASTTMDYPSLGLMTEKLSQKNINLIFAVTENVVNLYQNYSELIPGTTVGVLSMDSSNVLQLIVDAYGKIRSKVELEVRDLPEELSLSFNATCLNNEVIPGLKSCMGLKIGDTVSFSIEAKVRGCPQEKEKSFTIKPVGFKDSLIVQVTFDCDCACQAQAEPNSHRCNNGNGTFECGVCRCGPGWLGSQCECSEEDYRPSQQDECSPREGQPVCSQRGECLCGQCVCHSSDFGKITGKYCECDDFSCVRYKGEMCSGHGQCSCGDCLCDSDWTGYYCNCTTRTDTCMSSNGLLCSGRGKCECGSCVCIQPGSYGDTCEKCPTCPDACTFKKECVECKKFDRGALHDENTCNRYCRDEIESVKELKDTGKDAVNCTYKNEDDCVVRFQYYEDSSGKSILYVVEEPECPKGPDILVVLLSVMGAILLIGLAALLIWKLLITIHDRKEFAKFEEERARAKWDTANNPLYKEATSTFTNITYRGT
Chain of Integrin alpha-IIb/beta-3 (P08514 32-887 limits assumed): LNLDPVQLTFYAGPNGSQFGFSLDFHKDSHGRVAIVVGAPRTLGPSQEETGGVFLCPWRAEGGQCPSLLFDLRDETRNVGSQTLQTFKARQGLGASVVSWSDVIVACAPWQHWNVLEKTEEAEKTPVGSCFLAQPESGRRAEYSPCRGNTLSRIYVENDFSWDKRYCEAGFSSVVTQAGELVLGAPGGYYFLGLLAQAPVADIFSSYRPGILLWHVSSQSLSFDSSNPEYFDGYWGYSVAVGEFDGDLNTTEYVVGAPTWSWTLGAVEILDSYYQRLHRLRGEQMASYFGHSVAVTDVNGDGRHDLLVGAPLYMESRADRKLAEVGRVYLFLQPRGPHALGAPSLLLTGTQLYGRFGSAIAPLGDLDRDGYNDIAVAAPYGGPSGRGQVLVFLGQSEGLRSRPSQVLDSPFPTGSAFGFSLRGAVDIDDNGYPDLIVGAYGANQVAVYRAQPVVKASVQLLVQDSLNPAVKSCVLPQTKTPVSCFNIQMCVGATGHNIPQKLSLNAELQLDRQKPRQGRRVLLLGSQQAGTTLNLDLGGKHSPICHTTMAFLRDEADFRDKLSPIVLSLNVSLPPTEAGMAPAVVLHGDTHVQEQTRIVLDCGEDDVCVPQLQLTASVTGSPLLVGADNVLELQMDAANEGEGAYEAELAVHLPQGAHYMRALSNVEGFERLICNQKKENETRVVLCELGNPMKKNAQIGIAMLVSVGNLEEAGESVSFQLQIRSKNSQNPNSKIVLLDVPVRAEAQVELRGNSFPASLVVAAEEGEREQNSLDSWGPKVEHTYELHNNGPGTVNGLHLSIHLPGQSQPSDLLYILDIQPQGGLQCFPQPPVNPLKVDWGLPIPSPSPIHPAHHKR
Chain of Integrin alpha-IIb/beta-3 (P08514 891-1039 limits assumed): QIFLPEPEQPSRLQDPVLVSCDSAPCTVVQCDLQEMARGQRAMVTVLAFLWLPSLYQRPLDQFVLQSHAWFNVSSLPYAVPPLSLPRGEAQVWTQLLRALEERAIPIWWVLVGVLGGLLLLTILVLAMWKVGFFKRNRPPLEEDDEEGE

Usually IC50 stands for the concentration that gives 50% inhibition. `N=C(N)c1ccc(C(=O)NCC(=O)N2CCN(CC(=O)O)C(=O)[C@@H]2CCC(=O)O)cc1`: the half-maximal inhibitory concentration (IC50) amounted to 0.21 nM. This lies in the sub-nanomolar range.

For the compound `N=C(N)c1cccc(C(=O)NCC(=O)N2CCN(CC(=O)O)C(=O)[C@@H]2CC(=O)O)c1`, the half-inhibitory concentration (IC50) was 130 nM. The value for `N=C(N)c1ccc(C(=O)NCC(=O)N2CCN(CC(=O)O)C(=O)[C@@H]2Cc2ccccc2)cc1` was 1.95 nM; that for `COC(=O)C[C@@H]1C(=O)N(CC(=O)O)CCN1C(=O)CNC(=O)c1ccc(C(=N)N)cc1` was 16.4 nM; that for `N=C(N)c1ccc(C(=O)NCC(=O)N2CCN(CC(N)=O)C(=O)[C@@H]2CC(=O)O)cc1` was 330 nM. The value for `N=C(N)c1ccc(C(=O)NCC(=O)N2CCN(CCC(=O)O)C(=O)[C@@H]2CC(=O)O)cc1` was 63 nM; that for `COC(=O)CC[C@H]1C(=O)N(CC(=O)O)CCN1C(=O)CNC(=O)c1ccc(C(=N)N)cc1` was 0.29 nM; that for `N=C(N)NCC1CCC(C(=O)NCC(=O)N2CCN(CC(=O)O)C(=O)[C@@H]2CC(=O)O)CC1` (stereo not given in full) was 20 nM. Then `CN(C)C(N)=Nc1ccc(C(=O)NCC(=O)N2CCN(CC(=O)O)C(=O)[C@@H]2CC(=O)O)cc1`, with 210 nM.

`N=C(N)NCCC[C@H](N)C(=O)NCC(=O)N[C@@H](CC(=O)O)C(=O)N[C@@H](Cc1ccccc1)C(=O)O` (H-RGDF-OH) registered an IC50 of 110 nM.
